In series [1] the test system is human iPS-IECMs. Kind of series: Determination of Fg value. The series is classed as in vitro ADME. The following applies: 3 μM MDZ apical, 60-minute incubation. Summed up:
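Monolayers on inserts were preincubated 10 min at 37°C in HBSS with 10 mM HEPES, pH 7.4. Apical: 3 μM midazolam in HBSS; basolateral: HBSS with 0.1% DMSO. After 60 min at 37°C, both chambers and the twice-washed cells were collected into acetonitrile/ethanol (7:3) with candesartan internal standard. Midazolam and 1′-OH midazolam were quantified by UPLC-MS/MS. Fg was derived from summed metabolite across all compartments plus basolateral and cellular midazolam.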

The next series concerns human intestinal tissue. The following applies: human intestinal tissue / human in vivo; cited from earlier work.
Series [2] has as its system human iPS-IECMs. Nature of the series: LY permeability test across human iPS-IECMs. Format: in vitro ADME. The following applies: Ad-LacZ- and Ad-TF-transduced cells; apical to basolateral; 60 μM LY, 70 min, 37°C.

For the compound `Cc1ncc2n1-c1ccc(Cl)cc1C(c1ccccc1F)=NC2` [MDZ, midazolam], the “Fg (fraction passing the gut wall)” value in the series with human iPS-IECMs [1] is 0.73; in the series with human intestinal tissue it was 0.57.
In the case of LY CH Dipotassium Salt, in the series on human iPS-IECMs [2], the “Lucifer yellow (LY) Papp” value is given as “approximately 0.44 ×10^–6 cm/s”.
